Reference: ChEMBL document CHEMBL1123779, “Modifications of primaquine as antimalarials. 4. 5-Alkoxy derivatives of primaquine” (J Med Chem, 1987)

Tested on: Plasmodium cynomolgi
Test: Cures in Plasmodium cynomolgi infected Rhesus monkeys (Macaca mulatta) on 10.0 mg/kg/day after 7 days
Type: functional, organism-based
Settings: not given

Row | Compound | Cures/no. of animals
1 | CCCCCCCCOc1c(OC)cc(NC(C)CCCN)c2nccc(C)c12 (stereo unspecified) | Toxic

Tested on: Plasmodium berghei
Test: Suppressive blood schizonticidal antimalarial activity evaluated in the trophozoite-induced Plasmodium berghei infection in mice (Mus musculus) at a dose 640 mg/kg given as number of toxic deaths
Type: toxicity, organism-based
Parameters: dose 640 mg/kg
Settings: in vivo
Method in brief: (§1)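 Rane Laboratory mouse test with blood-induced P. berghei infection, five mice per group. Toxic deaths are deaths occurring before the 6th day postinfection.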

Row | Compound | Toxic deaths
2 | CCOc1c(OC)cc(NC(C)CCCN)c2ncccc12 (stereo unspecified) | 5
3 | COc1cc(NC(C)CCCN)c2nccc(C)c2c1OCC1CCCCC1 (stereo unspecified) | 5
4 | COc1cc(NC(C)CCCN)c2nccc(C)c2c1OCCCCCCOc1ccccc1 (stereo unspecified) | 2
5 | CCCCC(C)Oc1c(OC)cc(NC(C)CCCN)c2ncc(C)cc12 (stereo unspecified) | 5
6 | CCCCCCCCOc1c(OC)cc(NC(C)CCCN)c2nccc(C)c12 (stereo unspecified) | 2

Tested on: Plasmodium cynomolgi
Test: Cures in Plasmodium cynomolgi infected Rhesus monkeys (Macaca mulatta) on 1 mg/kg/day after 7 days; cured 2 of 2
Type: functional
Settings: not given

Row | Compound | Cures/no. of animals
7 | COc1cc(NC(C)CCCN)c2nccc(C)c2c1OCC1CCCCC1 (stereo unspecified) | 2

Tested on: Mus musculus
Test: Suppressive blood schizonticidal antimalarial activity evaluated in the trophozoite-induced Plasmodium berghei infection in mice (Mus musculus) at a dose 160 mg/kg given as no. of toxic deaths
Type: functional
Settings: not given
Method in brief: as §1

Row | Compound | Toxic deaths
8 | CCOc1c(OC)cc(NC(C)CCCN)c2ncccc12 (stereo unspecified) | 3
9 | CCCCC(C)Oc1c(OC)cc(NC(C)CCCN)c2ncc(C)cc12 (stereo unspecified) | 5

Tested on: Plasmodium cynomolgi
Test: Cures in Plasmodium cynomolgi infected Rhesus monkeys (Macaca mulatta) on 0.316 mg/kg/day after 7 days; cured 0 of 1
Type: functional
Settings: not given

Row | Compound | Cures/no. of animals
10 | COc1cc(NC(C)CCCN)c2nccc(C)c2c1OCC1CCCCC1 (stereo unspecified) | 0
11 | CCCCCCCCOc1c(OC)cc(NC(C)CCCN)c2nccc(C)c12 (stereo unspecified) | 0

Tested on: Mus musculus
Test: Suppressive blood schizonticidal antimalarial activity evaluated in the trophozoite-induced Plasmodium berghei infection in mice (Mus musculus) at a dose 320 mg/kg given as no. of toxic deaths
Type: functional
Settings: not given
Method in brief: as §1

Row | Compound | Toxic deaths
12 | COc1cc(NC(C)CCCN)c2nccc(C)c2c1OCC1CCCCC1 (stereo unspecified) | 4
13 | COc1cc(NC(C)CCCN)c2nccc(C)c2c1OCCCCCCOc1ccccc1 (stereo unspecified) | 2
14 | CCCCC(C)Oc1c(OC)cc(NC(C)CCCN)c2ncc(C)cc12 (stereo unspecified) | 5

Tested on: Mus musculus
Test: Suppressive blood schizonticidal antimalarial activity evaluated in the trophozoite-induced Plasmodium berghei infection in mice (Mus musculus) at a dose 2.5 mg/kg
Type: functional
Settings: not given
Method in brief: (§2)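 Run at the Rane Laboratory in mice infected with blood-induced P. berghei, five animals per group. Activity is the increase in mean survival time over untreated infected controls. A compound counts as active when treated-group MST is more than twice the control MST. Cures are mice surviving at 60 days postinfection.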

Row | Compound | Delta MST
15 | COc1cc(NC(C)CCCN)c2nccc(C)c2c1OCC1CCCCC1 (stereo unspecified) | 9.2
16 | CCCCCCCCOc1c(OC)cc(NC(C)CCCN)c2nccc(C)c12 (stereo unspecified) | 7.8

Tested on: Mus musculus
Test: Suppressive blood schizonticidal antimalarial activity evaluated in the trophozoite-induced Plasmodium berghei infection in mice (Mus musculus) at a dose 20 mg/kg given as no. of cures
Type: functional
Settings: not given
Method in brief: (§3)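 Run at the Rane Laboratory with blood-induced P. berghei infections in mice, five animals per group. A cure is a mouse surviving to 60 days postinfection. Deaths before day 6 are recorded separately as toxic deaths. Activity is scored from the increase in mean survival time over untreated controls, and counts as active when treated MST is more than twice control MST.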

Row | Compound | Cures
17 | COc1cc(NC(C)CCCN)c2nccc(C)c2c1OCC1CCCCC1 (stereo unspecified) | 4
18 | COc1cc(NC(C)CCCN)c2nccc(C)c2c1OCCCCCCOc1ccccc1 (stereo unspecified) | 4
19 | CCCCC(C)Oc1c(OC)cc(NC(C)CCCN)c2ncc(C)cc12 (stereo unspecified) | 2
20 | CCCCCCCCOc1c(OC)cc(NC(C)CCCN)c2nccc(C)c12 (stereo unspecified) | 5

Tested on: Mus musculus
Test: Suppressive blood schizonticidal antimalarial activity evaluated in the trophozoite-induced Plasmodium berghei infection in mice (Mus musculus) at a dose 160 mg/kg given as no. of cures
Type: functional
Settings: not given
Method in brief: as §3

Row | Compound | Cures
21 | COc1cc(NC(C)CCCN)c2nccc(C)c2c1OCCCCCCOc1ccccc1 (stereo unspecified) | 2
22 | CCCCCCCCOc1c(OC)cc(NC(C)CCCN)c2nccc(C)c12 (stereo unspecified) | 2

Tested on: Mus musculus
Test: Suppressive blood schizonticidal antimalarial activity evaluated in the trophozoite-induced Plasmodium berghei infection in mice (Mus musculus) at a dose 40 mg/kg
Type: functional
Parameters: unit not given beside the values
Settings: not given
Method in brief: as §2

Row | Compound | Delta MST
23 | CCOc1c(OC)cc(NC(C)CCCN)c2ncccc12 (stereo unspecified) | 0.3

Tested on: Mus musculus
Test: Suppressive blood schizonticidal antimalarial activity evaluated in the trophozoite-induced Plasmodium berghei infection in mice (Mus musculus) at a dose 10 mg/kg
Type: functional
Settings: not given
Method in brief: as §2

Row | Compound | Delta MST
24 | CCCCC(C)Oc1c(OC)cc(NC(C)CCCN)c2ncc(C)cc12 (stereo unspecified) | 6.1

Tested on: Mus musculus
Test: Suppressive blood schizonticidal antimalarial activity evaluated in the trophozoite-induced Plasmodium berghei infection in mice (Mus musculus) at a dose 80 mg/kg given as no. of cures
Type: functional
Settings: not given
Method in brief: as §3

Row | Compound | Cures
25 | COc1cc(NC(C)CCCN)c2nccc(C)c2c1OCC1CCCCC1 (stereo unspecified) | 1
26 | COc1cc(NC(C)CCCN)c2nccc(C)c2c1OCCCCCCOc1ccccc1 (stereo unspecified) | 4
27 | CCCCC(C)Oc1c(OC)cc(NC(C)CCCN)c2ncc(C)cc12 (stereo unspecified) | 1
28 | CCCCCCCCOc1c(OC)cc(NC(C)CCCN)c2nccc(C)c12 (stereo unspecified) | 5

Tested on: Plasmodium cynomolgi
Test: Cures in Plasmodium cynomolgi infected Rhesus monkeys (Macaca mulatta) on 10.0 mg/kg/day after 7 days; cured 1 of 1
Type: functional
Settings: not given

Row | Compound | Cures/no. of animals
29 | COc1cc(NC(C)CCCN)c2nccc(C)c2c1OCC1CCCCC1 (stereo unspecified) | 1

Tested on: Plasmodium cynomolgi
Test: Cures in Plasmodium cynomolgi infected Rhesus monkeys (Macaca mulatta) on 0.316 mg/kg/day after 7 days; cured 0 of 2
Type: functional
Settings: not given

Row | Compound | Cures/no. of animals
30 | COc1cc(NC(C)CCCN)c2nccc(C)c2c1OCCCCCCOc1ccccc1 (stereo unspecified) | 0

Tested on: Mus musculus
Test: Suppressive blood schizonticidal antimalarial activity evaluated in the trophozoite-induced Plasmodium berghei infection in mice (Mus musculus) at a dose 320 mg/kg
Type: functional
Settings: not given
Method in brief: as §2

Row | Compound | Delta MST
31 | CCCCCCCCOc1c(OC)cc(NC(C)CCCN)c2nccc(C)c12 (stereo unspecified) | 0.4

Tested on: Plasmodium cynomolgi
Test: Cures in Plasmodium cynomolgi infected Rhesus monkeys (Macaca mulatta) on 1 mg/kg/day after 7 days; cured 1 of 1
Type: functional
Settings: not given

Row | Compound | Cures/no. of animals
32 | COc1cc(NC(C)CCCN)c2nccc(C)c2c1OCCCCCCOc1ccccc1 (stereo unspecified) | 1
33 | CCCCC(C)Oc1c(OC)cc(NC(C)CCCN)c2ncc(C)cc12 (stereo unspecified) | 1
34 | CCCCCCCCOc1c(OC)cc(NC(C)CCCN)c2nccc(C)c12 (stereo unspecified) | 1

Tested on: Plasmodium berghei
Test: Blood schizonticidal activity in trophozoite-induced Plasmodium berghei infected mice (Mus musculus) at 40 mg/kg; numbers cured
Type: functional
Settings: not given
Method in brief: as §3

Row | Compound | Cures
35 | COc1cc(NC(C)CCCN)c2nccc(C)c2c1OCC1CCCCC1 (stereo unspecified) | 3
36 | COc1cc(NC(C)CCCN)c2nccc(C)c2c1OCCCCCCOc1ccccc1 (stereo unspecified) | 5
37 | CCCCC(C)Oc1c(OC)cc(NC(C)CCCN)c2ncc(C)cc12 (stereo unspecified) | 3
38 | CCCCCCCCOc1c(OC)cc(NC(C)CCCN)c2nccc(C)c12 (stereo unspecified) | 5

Tested on: Mus musculus
Test: Suppressive blood schizonticidal antimalarial activity evaluated in the trophozoite-induced Plasmodium berghei infection in mice (Mus musculus) at a dose 5 mg/kg
Type: functional
Parameters: unit not given beside the values
Settings: not given
Method in brief: as §2

Row | Compound | Delta MST
39 | COc1cc(NC(C)CCCN)c2nccc(C)c2c1OCC1CCCCC1 (stereo unspecified) | 7.8
40 | COc1cc(NC(C)CCCN)c2nccc(C)c2c1OCCCCCCOc1ccccc1 (stereo unspecified) | 7.3
41 | CCCCCCCCOc1c(OC)cc(NC(C)CCCN)c2nccc(C)c12 (stereo unspecified) | 12

Tested on: Mus musculus
Test: Suppressive blood schizonticidal antimalarial activity evaluated in the trophozoite-induced Plasmodium berghei infection in mice (Mus musculus) at a dose 10 mg/kg given as no. of cures
Type: functional
Settings: not given
Method in brief: as §3

Row | Compound | Cures
42 | COc1cc(NC(C)CCCN)c2nccc(C)c2c1OCC1CCCCC1 (stereo unspecified) | 1
43 | COc1cc(NC(C)CCCN)c2nccc(C)c2c1OCCCCCCOc1ccccc1 (stereo unspecified) | 2
44 | CCCCCCCCOc1c(OC)cc(NC(C)CCCN)c2nccc(C)c12 (stereo unspecified) | 5

Tested on: Plasmodium cynomolgi
Test: Cures in Plasmodium cynomolgi infected Rhesus monkeys (Macaca mulatta) on 0.1 mg/kg/day after 7 days; cured 0 of 1
Type: functional
Settings: not given

Row | Compound | Cures/no. of animals
45 | COc1cc(NC(C)CCCN)c2nccc(C)c2c1OCC1CCCCC1 (stereo unspecified) | 0
46 | COc1cc(NC(C)CCCN)c2nccc(C)c2c1OCCCCCCOc1ccccc1 (stereo unspecified) | 0
